Data from ChEMBL document CHEMBL4257493, “Discovery of 7-hydroxyaporphines as conformationally restricted ligands for beta-1 and beta-2 adrenergic receptors” (Medchemcomm, 2018).
The source made the active and inactive calls. The rule behind the calls is not given here.

Tests used:
[1] = molecular target: T1, Beta-2 adrenergic receptor (Homo sapiens, UniProt P07550); experiment: Displacement of [3H]-CGP-12177 from human beta2-adrenergic receptor
[2] = molecular target: T2, Beta-3 adrenergic receptor (Homo sapiens, UniProt P13945); experiment: Displacement of [3H]-CGP-12177 from human beta3-adrenergic receptor
Homo sapiens [3] = species on record: Homo sapiens; experiment: Ratio of IC50 for human beta3-adrenergic receptor to IC50 for human beta1-adrenergic receptor
[4] = molecular target: T3, Beta-1 adrenergic receptor (Homo sapiens, UniProt P08588); experiment: Antagonist activity at human beta1-adrenergic receptor expressed in CHO-K1 cells assessed as decrease in isoproterenol-induced cAMP accumulation after 15 mins by HTRF assay; type: functional, cell-based
Procedure, shortened: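 Run as a contract service: human beta1 receptor in CHO-K1 cells, with antagonist mode against isoproterenol-stimulated cAMP. Incubation 15 min at 37 °C in HBSS with 5 mM HEPES, 0.1% BSA and 100 µM IBMX, pH 7.4, in 0.40% DMSO vehicle. cAMP accumulation read by HTRF; dose-response curves.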

[5] = molecular target: 5-hydroxytryptamine receptor 1D (Homo sapiens, UniProt P28221); experiment: Binding affinity to 5-HT1D receptor (unknown origin) assessed as inhibition of radioligand binding by radioligand competition binding assay
[6] = molecular target: 5-hydroxytryptamine receptor 7 (Homo sapiens, UniProt P34969); experiment: Binding affinity to 5-HT7 receptor (unknown origin) assessed as inhibition of radioligand binding by radioligand competition binding assay
[7] = molecular target: Alpha-2A adrenergic receptor (Homo sapiens, UniProt P08913); experiment: Binding affinity to andrenergic alpha2A receptor (unknown origin) assessed as inhibition of radioligand binding by radioligand competition binding assay
[8] = molecular target: T2, Beta-3 adrenergic receptor; experiment: Binding affinity to andrenergic beta3 receptor (unknown origin) assessed as inhibition of radioligand binding by radioligand competition binding assay
[9] = molecular target: T3, Beta-1 adrenergic receptor; experiment: Agonist activity at human beta1-adrenergic receptor expressed in CHO-K1 cells assessed as induction of cAMP accumulation after 15 mins by HTRF assay; type: functional, cell-based
Procedure, shortened: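 cAMP accumulation in human β1-expressing CHO-K1 cells, quantified by HTRF. Vehicle 0.40% DMSO. Incubation 15 minutes at 37°C in HBSS with 5 mM HEPES, 0.1% BSA and 100 μM IBMX, pH 7.4. Run by a contract screening service.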

[10] = molecular target: T1, Beta-2 adrenergic receptor; experiment: Agonist activity at human beta2-adrenergic receptor expressed in CHO-K1 cells assessed as increase in cAMP accumulation after 20 mins by HTRF assay; type: functional, cell-based
Procedure, shortened: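 Human β2 receptor expressed in CHO cells; cAMP accumulation read out by HTRF. Vehicle 0.40% DMSO. Incubated 20 minutes at 37°C in HBSS, 5 mM HEPES, 0.1% BSA, 100 μM IBMX, pH 7.4. Performed by a contract screening service.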

[11] = molecular target: 5-hydroxytryptamine receptor 1A (Homo sapiens) (UniProt P08908); experiment: Binding affinity to 5-HT1A receptor (unknown origin) assessed as inhibition of radioligand binding at 10 uM by radioligand competition binding assay
[12] = molecular target: 5-hydroxytryptamine receptor 1B (Homo sapiens, UniProt P28222); experiment: Binding affinity to 5-HT1B receptor (unknown origin) assessed as inhibition of radioligand binding at 10 uM by radioligand competition binding assay
[13] = molecular target: 5-hydroxytryptamine receptor 6 (Homo sapiens, UniProt P50406); experiment: Binding affinity to 5-HT6 receptor (unknown origin) assessed as inhibition of radioligand binding at 10 uM by radioligand competition binding assay
[14] = molecular target: T2, Beta-3 adrenergic receptor; experiment: Binding affinity to andrenergic beta3 receptor (unknown origin) assessed as inhibition of radioligand binding at 10 uM by radioligand competition binding assay
[15] = molecular target: Sodium-dependent serotonin transporter (Homo sapiens) (UniProt P31645); experiment: Binding affinity to SERT (unknown origin) assessed as inhibition of radioligand binding by radioligand competition binding assay; settings: concentration not given here
[16] = molecular target: Translocator protein (Homo sapiens) (UniProt P30536); experiment: Binding affinity to PBR (unknown origin) assessed as inhibition of radioligand binding by radioligand competition binding assay; settings: concentration not given here
[17] = molecular target: Sodium-dependent dopamine transporter (Homo sapiens) (UniProt Q01959); experiment: Binding affinity to DAT (unknown origin) assessed as inhibition of radioligand binding by radioligand competition binding assay; settings: concentration not given here
[18] = molecular target: Kappa-type opioid receptor (Homo sapiens) (UniProt P41145); experiment: Binding affinity to KOR (unknown origin) assessed as inhibition of radioligand binding by radioligand competition binding assay; settings: concentration not given here
Homo sapiens [19] = species on record: Homo sapiens; experiment: Binding affinity to sigma2 receptor (unknown origin) assessed as inhibition of radioligand binding by radioligand competition binding assay; settings: concentration not given here
[20] = molecular target: Muscarinic acetylcholine receptor M5 (Homo sapiens) (UniProt P08912); experiment: Binding affinity to muscarinic M5 receptor (unknown origin) assessed as inhibition of radioligand binding by radioligand competition binding assay; settings: concentration not given here
[21] = molecular target: Muscarinic acetylcholine receptor M4 (Homo sapiens) (UniProt P08173); experiment: Binding affinity to muscarinic M4 receptor (unknown origin) assessed as inhibition of radioligand binding by radioligand competition binding assay; settings: concentration not given here
[22] = molecular target: Muscarinic acetylcholine receptor M1 (Homo sapiens) (UniProt P11229); experiment: Binding affinity to muscarinic M1 receptor (unknown origin) assessed as inhibition of radioligand binding by radioligand competition binding assay; settings: concentration not given here
[23] = molecular target: Histamine H2 receptor (Homo sapiens) (UniProt P25021); experiment: Binding affinity to histamine H2 receptor (unknown origin) assessed as inhibition of radioligand binding by radioligand competition binding assay; settings: concentration not given here
[24] = molecular target: Histamine H3 receptor (Homo sapiens) (UniProt Q9Y5N1); experiment: Binding affinity to histamine H3 receptor (unknown origin) assessed as inhibition of radioligand binding by radioligand competition binding assay; settings: concentration not given here
[25] = molecular target: D(1B) dopamine receptor (Homo sapiens) (UniProt P21918); experiment: Binding affinity to dopamine D5 receptor (unknown origin) assessed as inhibition of radioligand binding by radioligand competition binding assay; settings: concentration not given here
[26] = molecular target: D(2) dopamine receptor (Homo sapiens) (UniProt P14416); experiment: Binding affinity to dopamine D2 receptor (unknown origin) assessed as inhibition of radioligand binding by radioligand competition binding assay; settings: concentration not given here
[27] = molecular target: Alpha-2C adrenergic receptor (Homo sapiens) (UniProt P18825); experiment: Binding affinity to andrenergic alpha2C receptor (unknown origin) assessed as inhibition of radioligand binding by radioligand competition binding assay; settings: concentration not given here
[28] = molecular target: 5-hydroxytryptamine receptor 5A (Homo sapiens) (UniProt P47898); experiment: Binding affinity to 5-HT5A receptor (unknown origin) assessed as inhibition of radioligand binding by radioligand competition binding assay; settings: concentration not given here
[29] = molecular target: 5-hydroxytryptamine receptor 1E (Homo sapiens) (UniProt P28566); experiment: Binding affinity to 5-HT1E receptor (unknown origin) assessed as inhibition of radioligand binding by radioligand competition binding assay; settings: concentration not given here
[30] = molecular target: 5-hydroxytryptamine receptor 2A (Homo sapiens) (UniProt P28223); experiment: Binding affinity to 5-HT2A receptor (unknown origin) assessed as inhibition of radioligand binding by radioligand competition binding assay; settings: concentration not given here

## COc1cc2c3c(c1OC)-c1ccccc1[C@@H](O)[C@@H]3NCC2
[1]
  IC50: 1.4 nM
[2]
  IC50: 240 nM
Homo sapiens [3]
  Ratio IC50: 150
[4]
  IC50: 17 nM
[5]
  Ki: 857 nM
[6]
  Ki: 120 nM
[7]
  Ki: 1150 nM
[8]
  Ki: 308 nM
[9]
  Activity: inactive
[10]
  Activity: inactive
[11]
  inhibition: > 50%
[12]
  inhibition: > 50%
[13]
  inhibition: > 50%
[14]
  inhibition: > 50%
[15]
  inhibition: < 50%
[16]
  inhibition: < 50%
[17]
  inhibition: < 50%
[18]
  inhibition: < 50%
Homo sapiens [19]
  inhibition: < 50%
[20]
  inhibition: < 50%
[21]
  inhibition: < 50%
[22]
  inhibition: < 50%
[23]
  inhibition: < 50%
[24]
  inhibition: < 50%
[25]
  inhibition: < 50%
[26]
  inhibition: < 50%
[27]
  inhibition: < 50%
[28]
  inhibition: < 50%
[29]
  inhibition: < 50%
[30]
  inhibition: < 50%
